What was measured:
[1] = Redox potential at pH 7.3 by differential pulse and cyclic voltametry; type: physicochemical
Procedure, shortened: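 Glassy carbon working electrode, potentials vs Ag/AgCl. 0.1 mM compound (diluted from 10 mM ethanol stock) in pH 7.3 phosphate supporting electrolyte, made from 0.2 M K2HPO4 and KH2PO4. Differential pulse voltammetry was run at 5 mV s^-1. Cyclic voltammetry was run at 50 mV s^-1, with scan rates of 10–100 mV s^-1 also examined.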

[2] = Antioxidant activity assessed as inhibition of AAPH-induced lipid peroxidation in liposomes measured as Trolox equivalent antioxidant capacity; type: functional; details: Liposome
Procedure, shortened: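 Egg phosphatidylcholine LUVs (0.80 mM final) holding a radical-sensitive fluorescent probe were mixed with polyphenol (1.50, 7.50, 15.00 µM final; 1.5% ethanol) and shaken 10 min at 37 °C. Peroxidation was then started with 15.00 mM AAPH. Fluorescence (ex 360/40, em 460/40 nm) was read at 37 °C for 3 h. TEAC = (AUC compound − AUC control)/(AUC Trolox − AUC control). Run in duplicate.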

[3] = Antioxidant activity assessed as ratio of IC50 for Trolox to compound for ABTS radical scavenging activity after 5 mins by TEAC assay; type: functional
Procedure, shortened: (§1)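 Six ethanolic compound solutions (1.5 × 10^-5 to 15 × 10^-5 M) were made in duplicate, and 20 µL of each was added to 180 µL ABTS•+ in quadruplicate. Absorbance was read every 5 min over 20 min; ethanol blank = 100% radical. Radical % against concentration at 5 or 20 min was fitted by second-degree polynomial through 100%. TEAC = Trolox IC50 / compound concentration giving 50% bleaching.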

[4] = Antioxidant activity assessed as ratio of IC50 for Trolox to compound for ABTS radical scavenging activity after 20 mins by TEAC assay; type: functional; procedure, shortened: as §1
[5] = test system: Radical scavenging activity; assay: Antioxidant activity assessed as ratio of IC50 for Trolox to compound for DPPH radical scavenging activity by TEAC assay; type: functional
Procedure, shortened: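 DPPH• (180 µL) received 20 µL ethanolic compound, six concentrations of 1.5 × 10^-5 to 15 × 10^-5 M, prepared in duplicate and assayed in quadruplicate. Absorbance was read every minute for 10 min, then every 5 min for 50 min; ethanol blank = 100% radical. 60-min data were fitted by second-degree polynomial through 100%. TEAC = Trolox IC50 / compound concentration giving 50% bleaching.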

| Structure (SMILES) | Redox potential [1] [V] | Ratio [2] | Ratio IC50 [3] | Ratio IC50 [4] | Ratio IC50 [5] |
| --- | --- | --- | --- | --- | --- |
| O=C(O)CCc1ccc(O)c(O)c1 [DIHYDROCAFFEIC ACID] | 0.139 | 1.75 | 1.16 | 1.41 | 2.05 |
| COc1cc(CCC(=O)O)ccc1O [DIHYDROFERULIC ACID] | 0.41 | 0.22 | – | – | – |
| CCCCCCNC(=O)/C=C/c1ccc(O)c(OC)c1 [FERULOYLHEXYLAMIDE] | 0.322 | 1.22 | – | – | – |
| CCCCCCOC(=O)/C=C/c1ccc(O)c(OC)c1 [HEXYLFERULATE] | 0.328 | 1.13 | – | – | – |
| CCCCCCOC(=O)CCc1ccc(O)c(OC)c1 [HEXYLHYDROFERULATE] | 0.434 | 0.57 | – | – | – |
| CCCCCCNC(=O)CCc1ccc(O)c(O)c1 [HYDROCAFFEOYLHEXYLAMIDE] | 0.125 | 2.08 | 1.01 | 1.02 | 1 |

The next lines start with results.

| Redox potential [1] [V] | Structure (SMILES) | Ratio [2] | Ratio IC50 [3] | Ratio IC50 [4] | Ratio IC50 [5] |
| --- | --- | --- | --- | --- | --- |
| 0.183 | O=C(O)/C=C/c1ccc(O)c(O)c1 [CAFFEIC ACID] | 2.23 | 1.14 | 1.27 | 1.29 |
| 0.162 | CCCCCCNC(=O)/C=C/c1ccc(O)c(O)c1 [CAFFEOYLHEXYLAMIDE] | 2.41 | 1.04 | 1.05 | 1.11 |
| 0.35 | COc1cc(/C=C/C(=O)O)ccc1O [FERULATE] | 0.79 | – | – | – |
| 0.175 | CCCCCCOC(=O)/C=C/c1ccc(O)c(O)c1 [HEXYLCAFFEATE] | 3.55 | 0.91 | 0.93 | 0.97 |
| 0.125 | CCCCCCOC(=O)CCc1ccc(O)c(O)c1 [HEXYLHYDROCAFFEATE] | 3.49 | 0.96 | 0.96 | 0.99 |
| 0.388 | CCCCCCNC(=O)CCc1ccc(O)c(OC)c1 [HYDROFERULOYLHEXYLAMIDE] | 0.68 | – | – | – |

From ChEMBL document CHEMBL1212871, “Lipophilic phenolic antioxidants: correlation between antioxidant profile, partition coefficients and redox properties” (Bioorg Med Chem, 2010)
